{"data": "Assay results gathered from unrelated publications", "SLC6A2": "Sodium-dependent noradrenaline transporter (SLC6A2, Homo sapiens, UniProt P23975)", "Oprk1": "Kappa-type opioid receptor (Oprk1, Mus musculus, UniProt P33534)", "MPO": "Myeloperoxidase (MPO, Homo sapiens, UniProt P05164)", "note": "Protocols differ between the studies behind these lines."}
{"target": "SLC6A2", "assay": "ligand displacement, radioligand", "conditions": "10 µM", "inhibition [%]": 78, "SMILES": "CCOC(=O)[C@@]12C[C@@H]1[C@@H](n1cnc3c(Nc4ccccc4)nc(C#Cc4ccc(Cl)s4)nc31)[C@H](O)[C@@H]2O"}
{"target": "srtA (Staphylococcus aureus, UniProt Q2FV99)", "assay": "enzyme activity, inhibitor, FRET", "conditions": "120 µM", "inhibition [%]": 79.1, "SMILES": "O=c1c(O[C@@H]2O[C@H](CO)[C@H](O)[C@H](O)[C@H]2O)c(-c2ccc(O)c(O)c2)oc2cc(O)cc(O)c12"}
{"target": "Oprk1", "assay": "ligand displacement, radioligand", "conditions": "10 µM", "inhibition [%]": 63.9, "SMILES": "CC(C)[C@@H](CN1CCc2ccccc2C1)NC(=O)c1cccc(-c2ccc(F)cc2)c1"}
{"target": "MPO", "assay": "enzyme activity, inhibitor, fluorescence", "conditions": "15 µM", "inhibition [%]": 98.2, "SMILES": "COc1ccc(Cl)cc1-c1cc(=O)[nH]c(=S)n1CC(N)=O"}
{"target": "Serine/threonine-protein kinase WNK4 (WNK4, Homo sapiens, UniProt Q96J92)", "assay": "enzyme activity, inhibitor", "conditions": "0.1 µM", "inhibition [%]": 1.12, "SMILES": "Cc1cc(O)c(-c2ccc([C@@H](C)CN(C)C)cc2)c2c1[nH]c(=O)c1sccc12"}
{"target": "SLC6A2", "assay": "ligand displacement, radioligand", "conditions": "10 µM", "inhibition [%]": 37, "SMILES": "N#CC[C@@]12C[C@@H]1[C@@H](n1cnc3c(Nc4ccccc4)nc(C#Cc4ccc(Cl)s4)nc31)[C@H](O)[C@@H]2O"}
{"target": "Oprk1", "assay": "ligand displacement, radioligand", "conditions": "10 µM", "inhibition [%]": 55.7, "SMILES": "CC(C)[C@H](CN1CCc2ccccc2C1)NC(=O)C=Cc1ccccc1"}
{"target": "SLC6A2", "assay": "cell-free assay", "conditions": "10 µM", "inhibition [%]": 21, "SMILES": "Cc1cc(F)cc2c(CCC(=O)N[C@@H]3C(=O)NC[C@H]3O)c(-c3ccc(F)cc3)[nH]c12"}
{"target": "SLC6A2", "assay": "transporter uptake, inhibitor, radiometric", "system": "HEK293", "conditions": "10 µM", "inhibition [%]": 1, "SMILES": "CCOC(=O)[C@@]12C[C@@H]1[C@@H](n1cnc3c(NCCCCCc4ccccc4)nc(C#Cc4ccccc4)nc31)[C@H](O)[C@@H]2O"}
{"target": "Oprk1", "assay": "ligand displacement, radioligand", "conditions": "10 µM", "inhibition [%]": 75.7, "SMILES": "CC(C)[C@@H](CN1CCc2ccccc2C1)NC(=O)c1ccc(F)cc1"}
{"target": "MPO", "assay": "enzyme activity, inhibitor, fluorescence", "conditions": "3.333 µM", "inhibition [%]": 99.2, "SMILES": "NC/C(=C\\F)COc1cccc(Cn2c(=S)[nH]c(=O)c3[nH]cnc32)c1"}
{"target": "SLC6A2", "assay": "ligand displacement, radioligand", "conditions": "10 µM", "inhibition [%]": 81, "SMILES": "CCOC(=O)[C@@]12C[C@@H]1[C@@H](n1ccc3c(NCCCCc4ccccc4)nc(C#Cc4ccccc4)nc31)[C@H](O)[C@@H]2O"}
{"target": "Oprk1", "assay": "ligand displacement, radioligand", "conditions": "10 µM", "inhibition [%]": 68.8, "SMILES": "CC(C)[C@@H](CN1CCc2ccccc2C1)NC(=O)c1ccc([N+](=O)[O-])s1"}
{"target": "SLC6A2", "assay": "ligand displacement, radioligand", "conditions": "10 µM", "inhibition [%]": 83, "SMILES": "CCOC(=O)[C@@]12C[C@@H]1[C@@H](n1cnc3c(NCCCCCCc4ccccc4)nc(C#Cc4ccc(Cl)s4)nc31)[C@H](O)[C@@H]2O"}
{"target": "Oprk1", "assay": "ligand displacement, radioligand", "conditions": "10 µM", "inhibition [%]": 74.3, "SMILES": "CC(C)[C@@H](CN1CCc2ccccc2C1)NC(=O)c1cccc(-c2cccnc2)c1"}
{"target": "SLC6A2", "assay": "ligand displacement, radioligand", "conditions": "10 µM", "inhibition [%]": 20, "SMILES": "N#CC[C@@]12C[C@@H]1[C@@H](n1cnc3c(Nc4ccccc4)nc(I)nc31)[C@H](O)[C@@H]2O"}
{"target": "MPO", "assay": "enzyme activity, inhibitor, fluorescence", "conditions": "0.3704 µM", "inhibition [%]": 96.2, "SMILES": "CC(C)OCCn1c(=S)[nH]c(=O)c2[nH]ccc21"}
{"target": "Oprk1", "assay": "ligand displacement, radioligand", "conditions": "10 µM", "inhibition [%]": 70.9, "SMILES": "CC(C)[C@@H](CN1CCc2ccccc2C1)NC(=O)c1c(Cl)cncc1Cl"}
